Bioassay records deposited in PubChem by several laboratories.
mABHD4 FP: ABHD4 inhibitors, primary screen, biochemical, fluorescence polarization, mouse; (Lyso)-N-acylphosphatidylethanolamine lipase (Mus musculus), Q8VD66; purified mABHD4, FP-Rh probe fluorescence polarization; inhibition, % at 8.92 µM; 0.54% of 370,000 active; AID 720543, 2013;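 active = inhibition exceeding the mean over every tested compound plus 3 SD, cut at about 30% in these data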;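 also: 0% = plate median of compound wells and 100% = S159A mutant with DMSO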
Target sequence (Q8VD66 whole entry, looked up): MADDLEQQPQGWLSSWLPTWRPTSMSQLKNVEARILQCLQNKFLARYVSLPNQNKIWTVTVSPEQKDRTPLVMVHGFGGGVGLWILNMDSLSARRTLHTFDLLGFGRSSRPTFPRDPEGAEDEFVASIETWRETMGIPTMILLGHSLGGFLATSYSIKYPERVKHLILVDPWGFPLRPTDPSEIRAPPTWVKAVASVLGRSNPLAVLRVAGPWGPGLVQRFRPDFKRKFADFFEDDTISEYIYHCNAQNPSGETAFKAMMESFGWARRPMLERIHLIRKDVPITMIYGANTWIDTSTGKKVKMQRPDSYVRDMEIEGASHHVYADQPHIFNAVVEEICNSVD
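System: mouse ABHD4 enzyme, wild type / Medium: HEPES pH 7.0, NaCl, Pluronic buffer / Reagent: FP-Rh activity-based fluorescent probe / Control set: S159A mutant high control, sample median low control / Detection: fluorescence polarization with parallel and perpendicular emission, 525/598 nm / Schedule: 45 min + 60 min at 25 °C / Compound dosing: 8.92 µM, single dose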
HTRA1 inhibitor: HTRA1 serine protease inhibitors, primary screen, biochemical, fluorescence polarization, HTS; inhibition, % at 5.96 µM; AID 504803, 2011; recombinant HTRA1, FP-rhodamine activity-based probe; 0.5% of 340,000 active; Q92743; in the data active = inhibition above about 36%;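 also: 0% = enzyme with DMSO and 100% = wells lacking enzyme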
JMJD2C inh: inhibitors of GASC-1 histone demethylase, primary screen, biochemical, fluorescence, DELFIA europium; GST-JMJD2C(1-420) H3K9me3 demethylation; inhibition, % at 2.35 µM; 0.069% of 330,000 active;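 active = more than half of a compound's replicate wells show inhibition beyond 50%, single wells judged on their own value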;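 also: signal counts dimethyl H3K9 product captured on neutravidin plate; 0% = median of DMSO wells and 100% = 0.3 times that DMSO median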
SIAE primary: human SIAE inhibitors, primary screen, biochemical, fluorescence polarization, FP-Rh probe, 1536-well HTS. AID 1053197, 2014. SIAE FP-Rh probe binding. 0.69% of 370,000 active. inhibition, % at 9.66 µM;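 active = inhibition above a cutoff: mean of compounds within the control limits plus 3 SD of those, cut at about 17% in these data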;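 also: 0% = plate median of compound wells and 100% = probe without SIAE protein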
PRMT1 FP inh: PRMT1 methyltransferase inhibitors, primary screen, biochemical, fluorescence polarization; inhibition, % at 2.79 µM; 1.3% of 370,000 active; Protein arginine N-methyltransferase 1 (Homo sapiens), Q99873; recombinant PRMT1, activity-based probe fluorescence polarization; AID 652257, 2013;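 active = inhibition above about 21% made by adding two undisclosed values, limit read from the data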
mABHD4 conf: ABHD4 inhibitors, retest, confirmation, biochemical, fluorescence polarization, mouse; shares compounds with mABHD4 FP; purified mABHD4, FP-Rh probe fluorescence polarization; inhibition, % at 8.92 µM; 55% of 1,800 active; AID 720658, 2013;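 active = mean inhibition across replicates above the hit cutoff set in the primary screen, cut at about 30% in these data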;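 also: 0% = wild-type ABHD4 with DMSO and 100% = catalytically dead S159A mutant with DMSO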
Active calls of the source: *. Rows were chosen to be rich in hits. Some 2.4% of all compounds tested hit in one or more screens of this group.

Screening C[C@H](O)[C@@H]1CN2CCc3c([nH]c4c(-c5ccccc5)cccc34)[C@@H]2C[C@@H]1N(C)C(=S)NCCc1ccccc1 returned mABHD4 FP -0.7, SIAE primary -2.2 and PRMT1 FP inh -2.8.
COc1ccccc1Nc1nc(NCCO)c2ccccc2n1 was read as JMJD2C inh -11.6.
COC(=O)[C@H](C(C)C)N1CCc2nnn(Cc3ccccc3)c2-c2cc(F)ccc2S1(=O)=O was read as mABHD4 FP -2.8, SIAE primary -0.4 and PRMT1 FP inh -5.1.
For COc1ccc(COC[B-](F)(F)F)cc1 the results were mABHD4 FP 43.6*, HTRA1 inhibitor 5.6, SIAE primary 0.1, PRMT1 FP inh -2.8 and mABHD4 conf 28.6.
Screening Oc1ccc(N2CCN(Cc3c(-c4ccccc4)nc4ccccn34)CC2)cc1 returned mABHD4 FP 30.5*, HTRA1 inhibitor 16.8, JMJD2C inh -2.4, SIAE primary 5.9, PRMT1 FP inh 22.3* and mABHD4 conf -2.9.
For Cc1ccc(-n2c(SCC(=O)Nc3ccccc3-c3ccccc3)nnc2-c2ccccn2)cc1 the results were mABHD4 FP 1.1, SIAE primary 0.0 and PRMT1 FP inh -0.9.
O=[N+]([O-])c1ccc2c(c1)nc1n2CCCCC1 was read as mABHD4 FP -1.5, HTRA1 inhibitor 4.3, JMJD2C inh 21.0, SIAE primary -4.0 and PRMT1 FP inh 0.5.
Cc1ccc(-c2c[n+](Cc3ccc(Cl)cc3)c3n2CCC3)cc1 was read as mABHD4 FP -1.0, HTRA1 inhibitor -4.6, JMJD2C inh -3.8, SIAE primary -0.9 and PRMT1 FP inh 0.3.
Screening CCOC(=O)[C@]12CCCC=C1N(Cc1ccco1)C(=O)[C@H](CC(=O)NCCCCc1ccccc1)C2 returned mABHD4 FP 1.4, SIAE primary -3.7 and PRMT1 FP inh 2.0.
CC(COc1cccc(Cl)c1)CN1CCC(C(O)(c2ccccc2)c2ccccc2)CC1 (stereo unspecified) was read as mABHD4 FP 9.8, SIAE primary -1.0 and PRMT1 FP inh -3.8.
For CCN(CC)C(=O)CC[C@H]1CC[C@]2(CCCN(C(=O)c3ccccc3)C2)O1 the results were mABHD4 FP -3.4, SIAE primary -23.3 and PRMT1 FP inh 1.9.
For O=[N+]([O-])c1cccc(-c2cc3cccc[n+]3cc2-c2cccc([N+](=O)[O-])c2)c1 the results were mABHD4 FP 0.3, HTRA1 inhibitor 2.9, JMJD2C inh 3.8, SIAE primary 0.8 and PRMT1 FP inh -5.2.
For CCn1cnc2cc(NCc3cccc(OC)c3O)ccc21 the results were mABHD4 FP active, HTRA1 inhibitor 12.9, JMJD2C inh -13.6, SIAE primary 0.4, PRMT1 FP inh 2.5 and mABHD4 conf 5.8.
Screening C=C(C)/C=C1/C(Cc2ccccc2)N(CC2CC2)C(=N)N1C(=O)OCc1ccccc1 (stereo unspecified) returned mABHD4 FP 6.1, SIAE primary 3.6 and PRMT1 FP inh -4.0.
CCOC(=O)CN1C(=O)CSc2ccc(S(=O)(=O)N3CCCC3)cc21 was read as mABHD4 FP 35.2*, HTRA1 inhibitor 6.1, JMJD2C inh -9.7, SIAE primary -2.9, PRMT1 FP inh -0.5 and mABHD4 conf -6.3.
`COc1cccc(CNc2cccc3cccnc23)c1O` gave mABHD4 FP 34.1*, HTRA1 inhibitor 34.2, JMJD2C inh -7.9, SIAE primary 5.5, PRMT1 FP inh -0.6 and mABHD4 conf 11.7.
Screening COC(=O)[C@@]12C[C@@H](CC(=O)NCCc3ccccc3OC)C(=O)N(CCc3ccc(OC)c(OC)c3)C1=CCC(C)(C)C2 returned mABHD4 FP -13.8, SIAE primary -9.7 and PRMT1 FP inh 9.6.
CCCCC1CC(CSc2ncn[nH]2)OC1=O (stereo unspecified) was read as mABHD4 FP 79.2*, HTRA1 inhibitor 2.5, JMJD2C inh -5.8, SIAE primary 4.8, PRMT1 FP inh 1.0 and mABHD4 conf -13.4.
For Cc1ccc2[nH]c3c(NCc4ccccc4)ncnc3c2c1 the results were mABHD4 FP 41.2*, JMJD2C inh 1.6, SIAE primary 24.1*, PRMT1 FP inh 1.6 and mABHD4 conf 20.2.
Screening Cc1nc(NC(=O)COc2ccccc2)sc1C(=O)Nc1ccccc1 returned mABHD4 FP 49.5*, HTRA1 inhibitor -31.8, JMJD2C inh -2.4, SIAE primary 0.1, PRMT1 FP inh 2.9 and mABHD4 conf 49.8*.
Screening NC(=S)n1[nH]c(-c2ccc([N+](=O)[O-])cc2)c(N=Nc2cccc([N+](=O)[O-])c2)c1=O returned mABHD4 FP 30.0*, HTRA1 inhibitor 6.6, JMJD2C inh -1.6, SIAE primary -2.6, PRMT1 FP inh 7.1 and mABHD4 conf 54.3*.
Screening COc1cc(Cl)ccc1OCc1cc(C(=O)N2C[C@]3(C)C[C@H]2CC(C)(C)C3)no1 returned mABHD4 FP 32.4*, HTRA1 inhibitor -24.1, JMJD2C inh 2.9, SIAE primary -7.4, PRMT1 FP inh 0.5 and mABHD4 conf 27.2.
CC(C)NC(=O)OC[C@@H]1CSCCS(=O)(=O)N1 was read as mABHD4 FP 6.1, SIAE primary -1.4 and PRMT1 FP inh 0.0.
For COCCCn1c(C(=O)Nc2ccc3c(c2)OCO3)cc2c(=O)n3cccc(C)c3nc21 the results were mABHD4 FP 2.7, HTRA1 inhibitor 3.0, SIAE primary -0.3 and PRMT1 FP inh 0.2.
For Cc1nc2ccc(C(=O)N3c4ccccc4N=C(c4ccc(C(F)(F)F)cc4)C3C(=O)NC(C)(C)C)cc2[nH]1 (stereo unspecified) the results were mABHD4 FP 3.8, SIAE primary -4.8 and PRMT1 FP inh 3.5.
For COc1ccc(NS(=O)(=O)c2cc(N)ccc2N2CCCC2)cc1 the results were mABHD4 FP 39.5*, HTRA1 inhibitor 10.9, JMJD2C inh 3.2, SIAE primary 16.2, PRMT1 FP inh 7.4 and mABHD4 conf 32.5*.
`CCOC(=O)c1ccc2c(c1)C1C=CCC1C(C(=O)O)N2` (stereo unspecified) gave JMJD2C inh -14.6.
Screening O=C(NNC(=O)c1nc2ccccc2[nH]1)OCc1ccccc1 returned mABHD4 FP 36.2*, HTRA1 inhibitor 3.2, JMJD2C inh -7.7, SIAE primary 5.3, PRMT1 FP inh -2.1 and mABHD4 conf 12.6.
